Measurements taken from ChEMBL document CHEMBL1129430, “Synthesis and transporter binding properties of 3 beta-(4'-alkyl-, 4'-alkenyl-, and 4'-alkynylphenyl)nortropane-2 beta-carboxylic acid methyl esters: serotonin transporter selective analogs” (J Med Chem, 1996).

Tests used:
[1] = target: Norepinephrine transporter (Rattus norvegicus, UniProt Q9WTR4); test: Inhibition of [3H]nisoxetine binding to the norepinephrine transporter in rat midbrain.
[2] = target: Sodium-dependent dopamine transporter (Rattus norvegicus, UniProt P23977); test: Inhibition of [3H]WIN-35428 binding to the dopamine transporter in rat striata.
[3] = target: Monoamine transporters; serotonin & dopamine (Rattus norvegicus) (UniProt P31652+P23977); test: Selectivity for dopamine and serotonin transporters; type: protein assay
[4] = target: Monoamine transporters; Norepinephrine & serotonin (Rattus norvegicus) (UniProt P31652+Q9WTR4); test: Selectivity for norepinephrine and serotonin transporters; type: protein assay
Procedure, shortened: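 The NE/5-HT IC50 ratio is derived from IC50 values from two binding assays in rat brain. One is [3H]nisoxetine binding in midbrain (NE transporter). The other is [3H]paroxetine binding in frontal cortex (5-HT transporter).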

[5] = target: Sodium-dependent serotonin transporter (Rattus norvegicus, UniProt P31652); test: Inhibition of [3H]paroxetine binding to serotonin transporter in rat frontal cortex; type: tissue-based
Sodium-dependent serotonin transporter, sequence (P31652 whole entry): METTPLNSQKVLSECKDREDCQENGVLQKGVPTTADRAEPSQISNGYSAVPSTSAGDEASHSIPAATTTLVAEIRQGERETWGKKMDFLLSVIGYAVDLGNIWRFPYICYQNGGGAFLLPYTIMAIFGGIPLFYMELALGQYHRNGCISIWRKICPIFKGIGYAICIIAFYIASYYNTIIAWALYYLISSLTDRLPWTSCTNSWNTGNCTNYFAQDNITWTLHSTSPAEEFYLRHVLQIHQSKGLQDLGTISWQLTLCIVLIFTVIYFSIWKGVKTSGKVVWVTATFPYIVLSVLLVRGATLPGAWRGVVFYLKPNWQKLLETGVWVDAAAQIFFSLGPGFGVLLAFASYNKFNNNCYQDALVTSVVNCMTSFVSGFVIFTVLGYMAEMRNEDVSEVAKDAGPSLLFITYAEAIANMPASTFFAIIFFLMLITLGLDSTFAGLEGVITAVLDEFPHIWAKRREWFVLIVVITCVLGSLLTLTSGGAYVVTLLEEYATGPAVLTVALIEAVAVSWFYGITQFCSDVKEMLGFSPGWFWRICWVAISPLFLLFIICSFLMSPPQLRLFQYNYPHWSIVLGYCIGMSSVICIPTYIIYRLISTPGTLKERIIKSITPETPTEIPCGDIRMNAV

Norepinephrine transporter, sequence (Q9WTR4 whole entry): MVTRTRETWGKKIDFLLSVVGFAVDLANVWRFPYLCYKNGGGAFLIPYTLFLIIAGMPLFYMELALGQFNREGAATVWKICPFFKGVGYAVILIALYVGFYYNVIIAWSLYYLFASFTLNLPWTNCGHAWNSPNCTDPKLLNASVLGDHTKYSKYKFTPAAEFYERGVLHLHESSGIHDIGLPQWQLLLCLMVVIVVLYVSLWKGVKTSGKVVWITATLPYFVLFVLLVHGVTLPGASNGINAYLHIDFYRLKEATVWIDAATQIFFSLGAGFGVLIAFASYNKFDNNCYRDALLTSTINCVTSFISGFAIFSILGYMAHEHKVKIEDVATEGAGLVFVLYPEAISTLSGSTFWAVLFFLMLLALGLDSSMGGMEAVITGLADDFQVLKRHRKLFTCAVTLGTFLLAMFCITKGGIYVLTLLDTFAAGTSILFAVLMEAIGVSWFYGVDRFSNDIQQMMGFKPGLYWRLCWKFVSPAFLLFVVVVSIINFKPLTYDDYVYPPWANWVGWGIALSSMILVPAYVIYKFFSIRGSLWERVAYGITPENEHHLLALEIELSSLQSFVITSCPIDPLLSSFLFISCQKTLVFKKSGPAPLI
Monoamine transporters; serotonin & dopamine (Rattus norvegicus), sequence (P23977 whole entry, looked up): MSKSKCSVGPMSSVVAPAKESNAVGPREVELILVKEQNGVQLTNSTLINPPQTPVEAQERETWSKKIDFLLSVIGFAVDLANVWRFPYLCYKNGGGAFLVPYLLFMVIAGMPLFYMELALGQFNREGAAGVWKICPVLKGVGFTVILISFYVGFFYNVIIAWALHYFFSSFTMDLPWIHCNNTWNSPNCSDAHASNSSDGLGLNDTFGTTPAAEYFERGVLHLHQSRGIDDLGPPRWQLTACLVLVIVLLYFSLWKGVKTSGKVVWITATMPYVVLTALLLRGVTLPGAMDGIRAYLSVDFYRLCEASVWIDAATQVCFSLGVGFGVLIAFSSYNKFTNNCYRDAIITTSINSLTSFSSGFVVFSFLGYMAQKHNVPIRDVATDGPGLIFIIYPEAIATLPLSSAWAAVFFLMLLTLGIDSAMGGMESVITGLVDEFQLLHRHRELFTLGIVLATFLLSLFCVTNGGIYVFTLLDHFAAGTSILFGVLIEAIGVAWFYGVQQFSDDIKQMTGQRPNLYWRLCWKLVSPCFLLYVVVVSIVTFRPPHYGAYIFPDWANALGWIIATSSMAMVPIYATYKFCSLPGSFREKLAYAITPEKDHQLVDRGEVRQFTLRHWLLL
Monoamine transporters; serotonin & dopamine (Rattus norvegicus), sequence (P31652 whole entry, looked up): as the sequence (P31652 whole entry) above
Sodium-dependent dopamine transporter, sequence (P23977 whole entry): as the sequence (P23977 whole entry, looked up) above

| Compound | IC50 [1] [nM] | IC50 [2] [nM] | Ratio [3] | Ratio [4] | IC50 [5] [nM] |
| --- | --- | --- | --- | --- | --- |
| COC(=O)C1C(c2ccc(C(C)C)cc2)CC2CCC1N2C (stereo not given) | 75000 | 597 | 3.1 | 392 | 191 |
| C/C=C\c1ccc(C2CC3CCC(C2C(=O)OC)N3C)cc1 (stereo not given) | 2800 | 15 | 2.1 | 395 | 7.09 |
| CCCc1ccc(C2CC3CCC(C2C(=O)OC)N3C)cc1 (stereo not given) | 3920 | 68.5 | 0.97 | 56 |  |
| C=Cc1ccc(C2CC3CCC(N3)C2C(=O)OC)cc1 (stereo not given) | 14.9 | 1.73 | 0.77 | 6.6 |  |
| CCc1ccc(C2CC3CCC(N3)C2C(=O)OC)cc1 (stereo not given) | 122 | 49.9 | 6.1 | 15 |  |
| C=CCc1ccc(C2CC3CCC(C2C(=O)OC)N3C)cc1 (stereo not given) | 2480 | 32.8 | 1.16 | 87 | 28.4 |
| C=C(C)c1ccc(C2CC3CCC(C2C(=O)OC)N3C)cc1 (stereo not given) | 1330 | 14.1 | 4.6 | 425 |  |
| C=Cc1ccc(C2CC3CCC(C2C(=O)OC)N3C)cc1 (stereo not given) | 78 | 1.24 | 0.13 | 8.2 | 9.5 |
| CC#Cc1ccc(C2CC3CCC(N3)C2C(=O)OC)cc1 (stereo not given) | 116 | 6.11 | 1.93 | 37 | 3.16 |
| C/C=C/c1ccc(C2CC3CCC(N3)C2C(=O)OC)cc1 (trans isomer) | 54 | 28.6 | 22 | 42 | 1.3 |
| C=CCc1ccc(C2CC3CCC(N3)C2C(=O)OC)cc1 (stereo not given) | 89.7 | 56.5 | 9.1 | 15 | 6.2 |
| C#Cc1ccc(C2CC3CCC(N3)C2C(=O)OC)cc1 (stereo not given) | 21.8 | 1.24 | 0.78 | 13.7 | 1.59 |
| COC(=O)C1C2CCC(CC1c1ccc(C(C)C)cc1)N2 (stereo not given) |  | 320 |  | 21 |  |
| CCc1ccc(C2CC3CCC(C2C(=O)OC)N3C)cc1 (stereo not given) | 4030 | 55 | 1.9 | 142 |  |
| COC(=O)[C@@H]1C2CCC(C[C@@H]1OC(=O)c1ccccc1)N2 (stereo not given in full) | 139 | 206 | 1.6 | 1.1 | 127 |
| CC#Cc1ccc(C2CC3CCC(C2C(=O)OC)N3C)cc1 (stereo not given) | 820 | 2.37 | 0.15 | 52 |  |
| C=C(C)c1ccc(C2CC3CCC(N3)C2C(=O)OC)cc1 (stereo not given) | 144 | 23 | 38 | 240 | 0.6 |
| C#Cc1ccc(C2CC3CCC(C2C(=O)OC)N3C)cc1 (stereo not given) | 83.2 | 1.2 | 0.27 | 19 | 4.4 |
| CCCc1ccc(C2CC3CCC(N3)C2C(=O)OC)cc1 (stereo not given) | 532 | 212 | 8.2 | 21 | 26 |
| C/C=C\c1ccc(C2CC3CCC(N3)C2C(=O)OC)cc1 (cis isomer) | 147 | 31.6 | 28 | 128 | 1.15 |
| C/C=C/c1ccc(C2CC3CCC(C2C(=O)OC)N3C)cc1 (stereo not given) | 1590 | 5.29 | 0.46 | 140 |  |
